Hits are enriched below; roughly 1.5% of the tested compounds scored in any of these assays.
Fh CTSL1 inh = cathepsin L1 inhibition, PFM18AAP counter-screen. recombinant F. hepatica cathepsin L1, Z-Leu-Arg-MCA fluorescence. AID 1906. inhibition, % at 5.96 µM. 300,000 compounds, 0.49% hits;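 active = inhibition above the mean of all tested compounds plus 3 SD, set per screening campaign, cut at about 17% in these data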;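 also: 0% = plate median of test compound wells and 100% = 1 µM Z-Phe-Ala-diazomethylketone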
DAGLB inhibitor = blocks human DAGLB lipase activity. Q8NCG7. HEK293T DAGLB membrane lysate, EnzChek fluorogenic substrate. inhibition, % at 5.17 µM. 340,000 compounds, 0.059% hits. AID 504411; in the data active = inhibition above about 34%;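 also: 0% = enzyme with vehicle and 100% = wells lacking enzyme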
CendR NRP1 mod = alters CendR peptide binding to human NRP-1; inhibition, % at 25 µM; O14786; 360,000 compounds, 0.85% hits; FAM-RPARPAR peptide binding to NRP-1, fluorescence polarization;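 active = inhibition or corrected inhibition above about 18%, plus a signal ratio from 0.5 to 1.5, limit read from the data, passing the limit was not always enough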
Target sequence (O14786 whole entry, looked up): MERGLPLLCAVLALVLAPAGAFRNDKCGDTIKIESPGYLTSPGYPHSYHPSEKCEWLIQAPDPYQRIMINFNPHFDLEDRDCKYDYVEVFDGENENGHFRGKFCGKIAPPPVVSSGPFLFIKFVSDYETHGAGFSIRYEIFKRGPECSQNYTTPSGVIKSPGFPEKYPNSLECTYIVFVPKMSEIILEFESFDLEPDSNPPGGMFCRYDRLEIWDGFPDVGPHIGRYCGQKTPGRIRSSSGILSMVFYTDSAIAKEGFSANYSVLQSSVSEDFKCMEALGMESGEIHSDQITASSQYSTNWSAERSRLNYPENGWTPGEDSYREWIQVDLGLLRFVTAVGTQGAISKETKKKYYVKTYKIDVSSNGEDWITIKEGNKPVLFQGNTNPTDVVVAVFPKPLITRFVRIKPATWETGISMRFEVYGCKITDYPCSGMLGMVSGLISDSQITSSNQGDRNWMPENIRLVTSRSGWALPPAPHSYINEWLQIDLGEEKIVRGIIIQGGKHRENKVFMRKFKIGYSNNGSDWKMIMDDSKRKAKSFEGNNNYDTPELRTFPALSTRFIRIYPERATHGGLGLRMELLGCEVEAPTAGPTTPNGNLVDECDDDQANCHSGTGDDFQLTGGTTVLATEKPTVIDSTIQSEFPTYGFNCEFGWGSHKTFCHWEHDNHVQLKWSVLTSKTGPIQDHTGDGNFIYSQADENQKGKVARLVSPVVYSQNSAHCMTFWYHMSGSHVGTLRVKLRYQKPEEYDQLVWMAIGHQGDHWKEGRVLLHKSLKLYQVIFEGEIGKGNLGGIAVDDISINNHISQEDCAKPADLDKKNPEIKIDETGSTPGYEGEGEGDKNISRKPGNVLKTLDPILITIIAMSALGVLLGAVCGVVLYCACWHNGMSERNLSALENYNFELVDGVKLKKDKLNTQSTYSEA
MT1-MMP act inh = MT1-MMP (human) activation inhibition; P50281; HT1080 RFP-PRO-GFP cells, GFP/RFP ratio fluorescence, overnight; percent of plate control window, DMSO zero; GFP/RFP ratio change, % at 20 µM; 360,000 compounds, 0.061% hits; AID 651647;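 active = GFP/RFP ratio change of at least 30% with cell ATP level not reduced by more than half and red fluorescence within 50% of control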
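Read-out: GFP/RFP fluorescence ratio; Test system: RFP-PRO-GFP reporter HT1080 cells; Compound dosing: single-point 20 µM compound, 1% DMSO; Times: overnight compound exposure at 37 °C.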
UCH37 DUB inh = inhibitors of human deubiquitinating enzyme UCH37 | Q9Y5K5 | purified proteasome/UCH37, Ub-AMC cleavage fluorescence | inhibition, % (test concentration not listed) | 330,000 compounds, 0.33% hits;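 active = mean inhibition over replicate wells above about 20%, limit read from the data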;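 also: 0% = compound-free wells with enzyme and 100% = wells lacking proteasome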
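System: Proteasome-associated human UCH37 deubiquitinase; Input: 0.15 nM proteasome in added enzyme buffer; Also added: Ub-AMC substrate from 1 µM stock; Incubation: 30 min compound-proteasome preincubation then 25 min substrate reaction, room temperature; Detection: fluorescence, ex 355 nm, em 460 nm; Read-out: % inhibition of Ub-AMC cleavage fluorescence; Benchmarks: no-proteasome and no-compound wells.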
An asterisk follows results filed as active; i = inactive; · = no result shown.

SMILES | Fh CTSL1 inh | DAGLB inhibitor | CendR NRP1 mod | MT1-MMP act inh | UCH37 DUB inh
COC(CN(C(=O)CCl)C(C(=O)NC1CCCCC1)c1ccc(Cl)cc1)OC (stereo not drawn) | 82* | 2 | -18 | -5 | 1
O=c1c2cn[nH]c2nc(SCc2ccccc2F)n1-c1ccc(Br)cc1 | 5 | -2 | 26* | 0 | 7
CN(C)C=NC(=S)Nc1ccccc1F | · | · | · | · | -2
CN(C)/C=C/C(=O)c1ccc(-n2cccc2)cc1 | -2 | 8 | 7 | 2 | 22*
CC(=NNC(=O)c1ccc(Cl)cc1)c1ccc(N2CCOCC2)cc1 | · | · | · | · | -37
O=C(COC(=O)c1ccc([N+](=O)[O-])o1)NC1CCCc2ccccc21 (stereo not drawn) | · | -2 | -40 | 3 | 20*
O=S(Cc1cc(Sc2ccccc2)nc(-c2ccccc2)n1)c1ccccc1 (stereo not drawn) | -3 | -9 | 2 | -11 | 1
N#Cc1c(NCCN)nc(-c2ccco2)c2c1CCCC2 | 11 | 2 | 0 | 2 | -170
O=[N+]([O-])c1ccc(Nc2nc(NC3CCCCC3)nc(N3CCCC3)n2)cc1 | -2 | 0 | 39* | -1 | 5
CCc1nnc(SCc2ccc(C(=O)OC)o2)n1N | 1 | 1 | 38* | -2 | 4
CCn1c(/C=C/N(C)c2ccccc2)[n+](CC)c2ccc(Cl)cc21 | 1 | 2 | 5 | 13 | 23*
COc1cccc(C(=O)Nc2ccc(-c3nc4ccccc4o3)c(O)c2)c1 | 2 | -5 | -36 | 5 | i
COC(=O)NN=Cc1ccccc1OCc1ccccc1 | · | · | · | · | 3
COc1ccc(N2CCN(C(=O)c3ccc(NS(=O)(=O)c4ccc(F)c(F)c4)cc3)CC2)cc1 | 2 | 3 | 51* | -4 | 0
COc1ccc(C=NNc2ncc(C(F)(F)F)cc2Cl)c(OC)c1OC | · | · | · | · | 1
Cc1ccccc1S(=O)(=O)Cc1ccc(C(=O)NCc2ccccc2)o1 | -5 | -2 | 0 | -2 | -1
Cc1c(C#N)c(NC(=O)CCl)n(Cc2ccccc2)c1C | 40* | 1 | -14 | -2 | 2
CCO[C@H]1OC(C(=O)NC2CC2)=C[C@@H](c2ccccc2)[C@@H]1CCCO | -4 | 1 | 26* | 2 | 4
COC(=O)c1ccc(-c2ccco2)n1Cc1ccccc1Cl | -2 | -9 | -22 | -6 | -3
N#CC(c1ccccc1)N(CCCCl)C(=O)c1ccccc1 (stereo not drawn) | -5 | -5 | -6 | 2 | 21*
CC(C)CNC(=O)/C=C/C=C/CCCC/C=C/c1ccc2c(c1)OCO2 | · | -5 | 25* | 0 | 3
CC(C)(CNC(=O)COc1ccccc1Cc1ccccc1)N1CCOCC1 | -3 | -1 | 4 | -3 | 2
CCC(=NNC(=O)c1ccc(CN(C)S(=O)(=O)c2ccc(C)cc2)cc1)c1ccc(OC(F)F)cc1 | · | · | · | · | -1
COc1cccc(NC(=S)NN=C2CCC(C(C)(C)C)CC2)c1 (stereo not drawn) | 20* | -1 | 11 | -1 | 0
CCOC(=O)CCC(NC(=O)CCCC(=O)NC(CCC(=O)OCC)C(=O)OCC)C(=O)OCC (stereo not drawn) | -1 | 1 | 22* | -1 | 1
SMILES | Fh CTSL1 inh | DAGLB inhibitor | CendR NRP1 mod | MT1-MMP act inh | UCH37 DUB inh
Cc1ccc(/C=C2/SC(=S)N(C3CCCCC3)C2=O)o1 | 9 | 7 | -66 | 5 | ·
Cc1ccc(NC(=O)CCC(=O)N/N=C/c2cccnc2)cc1 | -4 | 1 | 1 | -2 | ·
O=C(NN=Cc1ccccn1)c1cccc(NC(=O)c2ccc(Cl)cc2)c1 | · | · | · | · | -5
C/C(=N/NC(=O)CNc1ccc(C)cc1)c1ccc(Cl)cc1 | -2 | -1 | -18 | -2 | ·
COc1ccc(C(=O)N[C@H](C(=O)Nc2nc3c(s2)CCCC3)C(C)C)cc1 | 1 | 4 | 26* | -3 | 5
NC(=S)N/N=C\c1ccccc1OCc1ccccc1 | 12 | -1 | -11 | -5 | ·
O=C(NN=Cc1cccc(OC(=O)N2CCOCC2)c1)c1cccs1 | · | · | · | · | 5
CC(C)NC(=O)c1c(CSc2ccccc2)noc1C(=O)NCc1ccccc1 | 0 | -8 | 32* | -1 | 0
Cc1cccc(C(O)c2ncc(-c3ccccc3F)[nH]2)c1C (stereo not drawn) | · | · | 30* | 6 | ·
Cc1[nH]c2ccccc2c1/C=N/NC(N)=S | 92* | 3 | 9 | 4 | ·
CC1CCc2[nH]c3ccc(C(=O)NCCCOC(C)C)cc3c2C1 (stereo not drawn) | 5 | 3 | 35* | 2 | -1
CCOc1ccc(C=NNC(=O)CSc2n[nH]c(=O)[nH]c2=O)cc1OC | · | · | · | · | 4
O=C(/C=C/[C@H]1O[C@@H](n2cnc3c(NC(=O)c4ccccc4)ncnc32)[C@H](O)[C@@H]1O)NCc1ccco1 | · | · | 22* | 2 | ·
CC1=NN(c2ccccc2)C(=O)/C1=C\C=C\c1ccccc1 | -3 | · | -11 | 4 | ·
CC(=O)Nc1nc(-c2ccc(-c3ccccc3)cc2)cs1 | · | -1 | 21* | 4 | ·
Cc1ccc2occ(C=NNC(=O)c3ccccc3C)c(=O)c2c1 | · | · | · | · | -66
CCCc1c(-c2ccccc2)ncn1Cc1ccccc1OC | · | · | -4 | 3 | ·
O=C(NC1(C(F)(F)F)NC(=O)N(Cc2ccccc2)C1=O)c1cccnc1 (stereo not drawn) | 4 | -3 | 41* | -1 | 4
CCCCOc1ccc(/C=C2/Sc3ccccc3C2=O)cc1 | 2 | -2 | 35* | 24 | 7
O=[N+]([O-])c1ccc(Nc2nc(N/N=C/c3cccc(F)c3)nc(N3CCCC3)n2)cc1 | -1 | -2 | 2 | -3 | ·
CC1CN(C(=O)c2ccc(CNS(=O)(=O)c3cccc(Cl)c3)cc2)CC(C)O1 (stereo not drawn) | · | -1 | 28* | -1 | 1
COc1ccc(COc2cc(-c3cccc(OC)c3)nc3ccc(NC(C)=O)cc23)cc1 | 2 | -7 | 27* | 8 | -7
CCCc1c(C(=O)NN=Cc2cccnc2)nnn1-c1nonc1N | · | · | · | · | 2
CCOc1cccc(-c2c(C(=O)NN=Cc3ccoc3)nnn2-c2nonc2N)c1 | · | · | · | · | 2
Cc1ccc(C(=O)Oc2oc(-c3ccco3)nc2C=Nc2ccc(Cl)cc2)cc1 | 21* | 2 | -9 | -1 | 4
SMILES | Fh CTSL1 inh | DAGLB inhibitor | CendR NRP1 mod | MT1-MMP act inh | UCH37 DUB inh
COc1ccc(CNC(=O)Cn2ccc(NC(=O)OCc3ccccc3)nc2=O)cc1 | · | 1 | 38* | 0 | 3
O=C1N=C(N2CCOCC2)S/C1=C/c1cccs1 | 8 | 1 | 2 | 1 | 17
O=C(CSc1nnc(C2CC2)n1-c1ccccc1)N1CCNC1=O | · | 2 | 20* | -2 | 1
Cc1cc(C)cc(OCCNC(=O)C(C)N2C(=O)c3ccccc3C2=O)c1 (stereo not drawn) | 1 | 0 | 22* | 0 | 3
Cc1ccc(N(NC(=O)C(O)(c2ccccc2)c2ccccc2)C(=O)CCl)cc1 | 81* | 7 | -5 | -22 | 4
Cc1ccc(C)c(-c2csc(NN=Cc3ccco3)n2)c1 | · | · | · | · | -1

Compound activity as filed in PubChem BioAssay.
